# Hits are enriched below; roughly 3.3% of the tested compounds scored in any of these assays.
# SENP8 block-1: SENP8 (human) protease inhibition. 0.64% of 360,000 active. Q96LD8. AID 602440. inhibition, % at 20 µM. recombinant SENP8, Nedd8 substrate fluorescence; in the data active = inhibition mostly above about 40%, no sharp cut-off; inactive = mostly below about 27%
# Target sequence (Q96LD8 whole entry, looked up): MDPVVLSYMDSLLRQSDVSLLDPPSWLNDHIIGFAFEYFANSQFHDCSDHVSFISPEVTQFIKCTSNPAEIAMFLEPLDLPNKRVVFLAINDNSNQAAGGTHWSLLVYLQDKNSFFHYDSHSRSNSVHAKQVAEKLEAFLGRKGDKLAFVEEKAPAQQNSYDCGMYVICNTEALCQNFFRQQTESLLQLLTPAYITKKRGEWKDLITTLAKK
# SENP8 block-2: SENP8 protease inhibition; 1.2% of 330,000 active; purified SENP8, Z-RLRGG-aminoluciferin cleavage, luminescence; Q96LD8; inhibition, % at 10 µM; in the data active = inhibition above about 50%
# SENP1 inh: SENP1 (human) catalytic domain inhibition; inhibition, % at 10 µM; AID 624204; 0.21% of 360,000 active; recombinant SENP1 catalytic domain, CyPet-SUMO1-YPet FRET cleavage; Q9P0U3;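 active = inhibition at least 30% at 10 µM, raw YFP signal under a set limit, fluorescence ratio 0.5 to 1.5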
# Target sequence (Q9P0U3 419-644 limits assumed): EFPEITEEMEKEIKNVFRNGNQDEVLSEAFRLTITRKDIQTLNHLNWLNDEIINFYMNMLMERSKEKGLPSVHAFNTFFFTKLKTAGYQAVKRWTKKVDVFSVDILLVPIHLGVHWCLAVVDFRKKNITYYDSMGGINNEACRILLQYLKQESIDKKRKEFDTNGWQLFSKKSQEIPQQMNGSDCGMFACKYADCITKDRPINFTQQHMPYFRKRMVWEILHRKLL
#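 Compound: 10 µM single point, 0.5% DMSO; Test system: hSENP1 catalytic domain, recombinant; Timing: 50 min reaction at room temperature; Technique: FRET, CFP and YFP emission; Control set: no-enzyme wells low, DMSO-plus-enzyme wells high control.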
# NRP1-CendR mod: alters CendR peptide binding to human NRP-1 | O14786 | FAM-RPARPAR peptide binding to NRP-1, fluorescence polarization | 0.85% of 360,000 active | inhibition, % at 25 µM;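 active = inhibition or corrected inhibition above about 18%, plus a signal ratio from 0.5 to 1.5, limit read from the data, passing the limit was not always enough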
# SENP7 block: blocks the human protease SENP7. recombinant SENP7, Z-RLRGG-aminoluciferin luminescence, 40 min. inhibition, % at 5 µM. 1.5% of 330,000 active. AID 434973;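 active = inhibition above about 50% at the single test dose, limit read from the data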
# SENP6 block: SENP6 protease inhibition; Q9GZR1; 1.8% of 330,000 active; inhibition, % at 10 µM; Recombinant SENP6 catalytic domain, aminoluciferin luminescence; AID 2599;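 active = inhibition above about 50% at the single tested dose, limit read from the data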
# SENP8 confirm: confirmation of human SENP8 protease inhibitors. shares compounds with SENP7 block. Recombinant SENP8, Z-RLRGG-aminoluciferin luminescence, 60 min. inhibition, % at 12.5 µM. 40% of 6,200 active. AID 488912;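 active = mean inhibition across replicates above about 50%, limit read from the data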
# SENP6 confirm: confirmation of human SENP6 protease inhibitors; AID 488915; inhibition, % at 12.5 µM; recombinant SENP6, Z-RLRGG-aminoluciferin luminescence; 58% of 6,200 active; shares compounds with SENP7 block
# SENP7 conf: human SENP7 inhibition, confirmed; shares compounds with SENP7 block; recombinant SENP7, Z-RLRGG-aminoluciferin luminescence, 40 min; inhibition, % at 12.5 µM; 69% of 6,200 active; AID 488917
# Casp3 select: inhibits human caspase-3 in SENP selectivity test; shares compounds with SENP7 block; purified caspase-3, Z-DEVD-aminoluciferin luminescence, 60 min; inhibition, % at 12.5 µM; 60% of 6,200 active; AID 488918;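 active = mean inhibition above about 50%, limit read from the data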
# Target sequence (P42574 28-227 limits assumed): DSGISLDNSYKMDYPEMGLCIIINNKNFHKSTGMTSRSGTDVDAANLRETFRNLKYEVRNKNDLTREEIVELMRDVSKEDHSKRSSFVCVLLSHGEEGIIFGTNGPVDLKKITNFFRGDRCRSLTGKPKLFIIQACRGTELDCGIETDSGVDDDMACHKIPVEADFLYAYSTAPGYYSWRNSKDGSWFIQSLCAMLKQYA
# Luc interf: luminescence interference (SENP counter-screen). Pre-incubated SENP8/Z-RLRGG-aminoluciferin, luciferase luminescence interference. inhibition, % at 12.5 µM. shares compounds with SENP7 block. 39% of 6,200 active. AID 488919;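 active = mean inhibition above about 50% when retested at one dose, limit read from the data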
# Hits are given with their value; i = inactive; nt = no result given.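 The calls were made as follows, unless noted: active = mean inhibition above about 50% in the one-dose retest (limit read from the data); inactive = the rest.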
SMILES,SENP8 block-1,SENP8 block-2,SENP1 inh,NRP1-CendR mod,SENP7 block,SENP6 block,SENP8 confirm,SENP6 confirm,SENP7 conf,Casp3 select,Luc interf
O=C(C[C@@H]1C/C=C\C[C@H](Cc2ccc(F)cc2)C(=O)OC[C@@H](c2ccccc2)NC1=O)NCCO,i,i,i,i,i,i,nt,nt,nt,nt,nt
CCC(C)[C@H](NC(=O)[C@H](Cc1ccccc1)n1c(=O)[nH]c2ccccc2c1=O)C(=O)NCC1CCC(C(=O)O)CC1 (some centres not stated),i,i,i,i,i,i,nt,nt,nt,nt,nt
Cc1cc(O)ccc1Nc1nc(-c2cccs2)cs1,i,69.9,i,i,i,70.4,i,94.7,100.5,78.4,94.2
O=C(/C=C/c1ccc(Cl)c([N+](=O)[O-])c1)Nc1cccnc1,i,i,i,i,i,i,nt,nt,nt,nt,nt
O=C(NC1CCCC1)C1C(c2ccc(C(F)(F)F)cc2)=Nc2ccccc2N1C(=O)c1ccccc1 (configuration not stated),i,nt,i,i,nt,nt,nt,nt,nt,nt,nt
O=C(CN1C(=O)NC2(CCCc3ccccc32)C1=O)c1ccc(F)c(F)c1 (configuration not stated),i,i,i,i,i,i,nt,nt,nt,nt,nt
COc1cccc(C(=O)Cn2c(=N)n(C)c3ccccc32)c1,i,i,i,i,i,64,i,i,i,i,i
O=C1CSCc2nc3ccccc3n21,i,nt,i,i,nt,nt,nt,nt,nt,nt,nt
Clc1ccc(-c2cn3nc4c(nc3n2)CCCC4)cc1,i,i,i,i,i,55,i,62,62,60,i
CC1Oc2ccc(C#N)cc2N(Cc2cccc(F)c2)C1=O (configuration not stated),i,nt,i,i,nt,nt,nt,nt,nt,nt,nt
O=C(c1cc(-c2ccc(Cl)cc2Cl)on1)N1CCCCCC1,i,55,i,i,54,73,62,60,82,i,i
CCc1ccc(/C=C2/SC(=S)N(CCC(=O)Nc3ccc(C(=O)O)cc3)C2=O)cc1,i,85,i,i,75,i,i,i,i,i,i
Cc1ccc(-c2nc(N=Nc3ccc(O)cc3)n[nH]2)cc1,i,i,i,i,i,i,nt,nt,nt,nt,nt
Cn1c(=O)oc2cc(S(=O)(=O)Nc3ccc(C(=O)O)cc3)ccc21,i,nt,i,i,nt,nt,nt,nt,nt,nt,nt
COc1ccc(C(=O)CNc2ccccc2Br)cc1,i,i,i,i,i,58.0,i,63.9,61.4,i,i
COc1ccc2nc(NC(=S)N(C)C)sc2c1,i,66.5,i,i,76.3,80.7,79.9,78.7,94.3,68.9,78.6
Cc1ccc(-n2nnc(-c3nccs3)n2)cc1,i,94.4,i,i,97.5,93.6,96.7,97.2,101.3,96.7,93.7
O=C(Nc1ccon1)c1cc2c(s1)CCCC2,i,84,i,i,93,89,i,90,100,92,63
c1ccc(-c2nn[nH]n2)nc1,i,i,i,i,i,i,nt,nt,nt,nt,nt
COc1ccc2nc(NC(=O)c3ccoc3C)sc2c1,i,96.9,i,i,100.5,100.8,96.9,99.8,103.1,98.5,96.6
O=C(NNC(=O)c1cnccn1)c1cccc([N+](=O)[O-])c1,i,i,i,i,i,i,nt,nt,nt,nt,nt
Cc1ccc(C(O)C(=O)c2ccco2)cc1 (configuration not stated),i,i,i,i,74.8,i,i,i,i,i,i
Oc1ccc(N2Cc3ccccc3C2)cc1,i,i,i,i,i,i,nt,nt,nt,nt,nt
CCOc1ccc(C(=O)COC(=O)c2cc(=O)[nH]c3ccccc23)cc1,i,i,i,i,53,i,i,i,i,i,i
COc1ccccc1NS(=O)(=O)c1cccc(C(=O)N/N=C/c2c(C)nn(-c3ccccc3)c2N2CCCC2)c1,i,i,i,i,i,i,nt,nt,nt,nt,nt
SMILES,SENP8 block-1,SENP8 block-2,SENP1 inh,NRP1-CendR mod,SENP7 block,SENP6 block,SENP8 confirm,SENP6 confirm,SENP7 conf,Casp3 select,Luc interf
O=C(Nc1cc([N+](=O)[O-])ccc1O)c1cccc([N+](=O)[O-])c1,i,69,i,i,67,83,85,83,97,86,70
O=C(O)c1ccc(-c2nc3scc(-c4ccccc4)c3c(=O)[nH]2)cc1,i,i,i,i,i,61.1,i,i,61.9,i,i
COc1ccc2nc(NC(=O)c3cccnc3SC)sc2c1,i,70.6,i,i,85.0,92.9,77.8,76.7,93.4,71.6,i
CC1CCC2C(=O)N(c3ccc(NC4CCCCC4)c([N+](=O)[O-])c3)C(=O)C2C1 (configuration not stated),i,i,i,i,i,i,nt,nt,nt,nt,nt
COc1cc(NS(=O)(=O)c2ccc(NC(=O)/C(=C/c3ccccc3Cl)NC(=O)c3ccccc3)cc2)nc(OC)n1,i,i,i,i,i,64,i,i,i,i,i
Oc1ccccc1/C=C/c1noc(-c2ccccc2O)n1,i,i,i,i,52,i,i,i,79,i,i
CCC(=O)Nc1c(C#N)c2nc3ccccc3nc2n1-c1ccccc1C,i,i,i,i,i,54.5,i,i,i,i,i
C[C@@]12CCC3[C@@](CCC4[C@@]3(C)CCC[C@@]4(C)C(=O)N3CCCCC3)(CC1=O)C2 (some centres not stated),i,i,i,i,i,i,nt,nt,nt,nt,nt
Clc1ccccc1-c1nnc(-c2ccc3c(c2)OCO3)o1,i,89,i,i,90,92,64,94,95,79,59
CC(C)NC(=O)N(C)C[C@@H]1Oc2cc(Br)ccc2S(=O)(=O)N([C@@H](C)CO)C[C@H]1C,i,nt,i,i,nt,nt,nt,nt,nt,nt,nt
O=C(Nc1ccc(COc2ccccc2)cc1)Nc1cccc(C(=O)O)c1,i,93,i,i,92,97,i,100,i,60,i
Cc1sc(NC(=O)c2ccc(Br)s2)c(C(N)=O)c1C,i,i,i,i,50.6,76.3,i,i,i,i,i
O=C(CSc1nc2ccccc2[nH]1)c1c[nH]c2ccccc12,i,i,i,i,i,i,nt,nt,nt,nt,nt
COc1cccc2sc(Nc3nnc(-c4cccs4)o3)nc12,i,84,i,i,73,92,84,84,97,83,55
C[C@H](NC(=O)/C=C/[C@H]1O[C@@H](n2ccc(=O)[nH]c2=O)[C@H](O)[C@@H]1O)C(=O)O,i,nt,i,i,nt,nt,nt,nt,nt,nt,nt
COc1cccc(/C=N/NC(=O)c2cccs2)c1,i,i,i,i,62,55,54,50,84,71,64
COC(=O)C1CCN(S(=O)(=O)c2ccc(Br)s2)CC1,i,i,i,i,i,i,nt,nt,nt,nt,nt
CCc1cc2cc(C(=O)Nc3ccc(F)cc3)sc2s1,i,i,i,i,79,i,i,i,i,i,i
Cc1c(N)cccc1N,i,i,i,i,i,i,nt,nt,nt,nt,nt
